Key:
[1] = system: Swi6; assay: SV AUC weighted average sedimentation coefficient; assay type: binding, S. pombe; conditions: [Swi6^WT] = 20μM
[2] = system: H3K9me3 tail peptide; assay: H3 tail peptide binding; conditions: Supplementary Fig. 5
Outline: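 Intrinsic Trp fluorescence (W104 in aromatic cage): 200nM Swi6 in 20mM HEPES pH 7.5, 150mM KCl, 1 mM DTT, titrated with H3 peptide (residues 1–18), K9 trimethylated or unmethylated. 10min at 30°C, excitation 295 nm, emission read at 330 nm. Kd from 1:1 binding fit, averaged over three independent data sets.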

[3] = target: Swi6 (Schizosaccharomyces pombe, UniProt P40381, C121S/C124S/C310S); assay: Swi6 self-association by sedimentation equilibrium/velocity AUC; assay type: binding, S. pombe; conditions: all three native cysteines mutated to serines; Supplementary Fig. 5
Swi6 (Schizosaccharomyces pombe, UniProt P40381, C121S/C124S/C310S), sequence (P40381 whole entry C121S/C124S/C310S): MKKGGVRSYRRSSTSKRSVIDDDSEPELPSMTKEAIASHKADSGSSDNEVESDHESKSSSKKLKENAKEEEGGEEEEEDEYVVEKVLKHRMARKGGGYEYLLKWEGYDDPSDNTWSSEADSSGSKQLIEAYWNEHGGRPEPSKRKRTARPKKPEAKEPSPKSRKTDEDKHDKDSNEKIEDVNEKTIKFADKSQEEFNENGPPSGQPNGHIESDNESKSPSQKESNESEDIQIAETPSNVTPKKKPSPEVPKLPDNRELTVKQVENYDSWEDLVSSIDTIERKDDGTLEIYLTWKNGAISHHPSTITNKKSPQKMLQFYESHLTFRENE

[4] = target: T1, Swi6 (Schizosaccharomyces pombe, UniProt P40381); assay: as above; assay type: binding, S. pombe; conditions: AUC
T1 sequence (P40381 1-328): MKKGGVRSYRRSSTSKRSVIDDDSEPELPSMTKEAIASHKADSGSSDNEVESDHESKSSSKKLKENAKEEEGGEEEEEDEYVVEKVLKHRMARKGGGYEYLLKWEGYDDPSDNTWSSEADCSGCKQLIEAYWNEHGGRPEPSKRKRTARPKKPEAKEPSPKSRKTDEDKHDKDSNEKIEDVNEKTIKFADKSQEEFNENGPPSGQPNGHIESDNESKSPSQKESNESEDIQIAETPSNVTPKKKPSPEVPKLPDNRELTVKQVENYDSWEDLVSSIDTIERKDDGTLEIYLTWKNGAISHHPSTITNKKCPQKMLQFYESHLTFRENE

[5] = system: H3K9me3 nucleosomes; assay: Nucleosome binding by fluorescence anisotropy/polarization; design: species or system Xenopus laevis
Outline: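 Core nucleosomes assembled from recombinant Xenopus histones on 147 bp 601 DNA, one end 6-carboxyfluorescein-labelled; H3K9me3 mimicked by methyl-lysine analog (H3KC9me3). 5-10 nM nucleosomes titrated with Swi6 in 20mM HEPES pH 7.5, 150mM KCl, 1 mM DTT, 0.01% NP40; 30 min at 24°C; FP at λex 480/λem 530nm. Fit to a two-step model giving Kd1 (Swi6–nucleosome) and Kd2 (scaffolded Swi6–Swi6); n ≥ 3, s.e.m.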

[6] = system: Swi6; assay: Swi6 self-association by sedimentation equilibrium/velocity AUC; assay type: binding, S. pombe; conditions: AUC, Supplementary Fig. 6
[7] = target: H3K9me3 tail peptide (UniProt P68431); assay: other fluorescence titration + fluorescence polarisation
[8] = system: Swi6; assay: Swi6 protein levels in vivo; assay type: cell-based, S. pombe; conditions: silencing strains; Supplementary Fig. 9
Outline: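 Detection with rabbit polyclonal antibodies raised against recombinant Swi6.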

[9] = system: ura4+ reporter gene inserted at the pericentromeric imr region; assay: ura4+ reporter silencing assay; assay type: cell-based, S. pombe; conditions: 5-FOA medium, 30°C, 2-3 days; Fig. 4d
Outline: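 Strains grown overnight to saturation, adjusted to OD600 of 1 for the most concentrated spot, then 5-fold serial dilutions plated on non-selective YS and on 5-FOA (2 grams/liter) media.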

[10] = target: the molecule itself; assay: AUC
[11] = target: the molecule itself; assay: AUC; remark: listed apart in the source

With “Swi6^WT: major S. pombe HP1 protein, Swi6, wild type” the “sedimentation coefficient, tetramer (S4)” value [1] was ~ 5.2 S, the “effect of mutating native cysteines on H3 peptide binding” value [2] was “destabilized oligomerization, H3 peptide binding” and the “effect of mutating native cysteines on oligomerization” value [3] was “destabilized oligomerization”. The “1/Kobsiso, isodesmic self-association of Swi6 dimers (chain elongation)” value ([4]; SE and SV global analysis, 8°C, RB: 20mM HEPES pH 7.5, 150mM KCl, 1 mM DTT) was ~70 µM, the “Swi6 dimerization with saturating methylated H3 tail peptide” value ([4]; saturating methylated H3 tail peptide, Supplementary Fig. 4) was “weakened” and the “effect of mutating native cysteines on nucleosome binding” value ([5]; Supplementary Fig. 5) was “destabilized oligomerization, H3 peptide binding, and nucleosome binding”.

“Swi6-CFP: Swi6 with the CFP tag moved to the C-terminus” was tested, and the “sedimentation coefficient compared to CFP-Swi6 (in words)” value [6] was “lower sedimentation coefficient”.

B1: Swi6^LoopX (natural protein)
chain: MKKGGVRSYRRSSTSKRSVIDDDSEPELPSMTKEAIASHKADSGSSDNEVESDHESKSSSKKLKENAKEEEGGEEEEEDEYVVEKVLKHRMAAAGGGYEYLLKWEGYDDPSDNTWSSEADCSGCKQLIEAYWNEHGGRPEPSKRKRTARPKKPEAKEPSPKSRKTDEDKHDKDSNEKIEDVNEKTIKFADKSQEEFNENGPPSGQPNGHIESDNESKSPSQKESNESEDIQIAETPSNVTPKKKPSPEVPKLPDNRELTVKQVENYDSWEDLVSSIDTIERKDDGTLEIYLTWKNGAISHHPSTITNKKCPQKMLQFYESHLTFRENE
B1 was tested, and the fold stronger binding than Swi6^WT [7] was 6 fold, the Swi6 protein levels [8] was “not due to reductions in protein levels” and the “discrimination for the methyl mark in nucleosome binding” value ([5]; fluorescence anisotropy, Fig. 4a and Supplementary Fig. 8) was “discrimination for the methyl mark was maintained”. The “silencing of ura4+ reporter” value [9] was “defects in silencing that are comparable to the swi6+ deletion strain”.

B2: CFP-Swi6 (natural protein, S. pombe, UniProt P40381 1-328, looked up)
chain: MKKGGVRSYRRSSTSKRSVIDDDSEPELPSMTKEAIASHKADSGSSDNEVESDHESKSSSKKLKENAKEEEGGEEEEEDEYVVEKVLKHRMARKGGGYEYLLKWEGYDDPSDNTWSSEADCSGCKQLIEAYWNEHGGRPEPSKRKRTARPKKPEAKEPSPKSRKTDEDKHDKDSNEKIEDVNEKTIKFADKSQEEFNENGPPSGQPNGHIESDNESKSPSQKESNESEDIQIAETPSNVTPKKKPSPEVPKLPDNRELTVKQVENYDSWEDLVSSIDTIERKDDGTLEIYLTWKNGAISHHPSTITNKKCPQKMLQFYESHLTFRENE
With B2 the “fold weaker dimer than Swi6^WT” value [10] was ~10 fold.

B3: Swi6^WT (natural protein, S. pombe, UniProt P40381 1-328, looked up)
chain: MKKGGVRSYRRSSTSKRSVIDDDSEPELPSMTKEAIASHKADSGSSDNEVESDHESKSSSKKLKENAKEEEGGEEEEEDEYVVEKVLKHRMARKGGGYEYLLKWEGYDDPSDNTWSSEADCSGCKQLIEAYWNEHGGRPEPSKRKRTARPKKPEAKEPSPKSRKTDEDKHDKDSNEKIEDVNEKTIKFADKSQEEFNENGPPSGQPNGHIESDNESKSPSQKESNESEDIQIAETPSNVTPKKKPSPEVPKLPDNRELTVKQVENYDSWEDLVSSIDTIERKDDGTLEIYLTWKNGAISHHPSTITNKKCPQKMLQFYESHLTFRENE
For B3, the Kd [11] was < 1 nM.

From PMC3907283 (Nature, 2013)
